ChEMBL document CHEMBL4359877, “Identification of benzothiazinones containing an oxime functional moiety as new anti-tuberculosis agents” (Eur J Med Chem, 2019)

Tests used:
[1] = tested on: Mycobacterium tuberculosis; assay: Antimycobacterial activity against Mycobacterium tuberculosis H37Rv ATCC 27294 assessed as reduction in bacterial cell growth incubated for 7 days by microplate alamar blue assay; assay type: functional; details: H37Rv ATCC 27294, 168 h
Summary of the method: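 MABA: H37Rv or clinical MDR isolates (resistant to INH and RFP, Beijing Chest Hospital patients) grown to late log phase in 7H9 with glycerol, Tween 80 and ADC, washed, filtered and frozen. Two-fold compound dilutions with 2 × 10⁵ CFU per well, 37 °C; Alamar blue plus Tween 80 added on day 7, fluorescence (ex 530/em 590) read after 16–24 h. MIC = lowest concentration giving ≥90% fluorescence reduction versus mean of bacterium-only controls; RIF and INH as positive controls.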

[2] = Cytotoxicity against African green monkey Vero cells assessed as reduction in cell viability; assay type: cell-based; details: chlorocebus sabaeus
[3] = Half life in ICR mouse at 25 mg/kg, po measured upto 24 hrs by HPLC analysis; assay type: ADME, organism-based; details: in vivo
Summary of the method: (§1)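 Female SPF ICR mice, 18–22 g, fasted overnight, 3 per group; single oral dose 25 mg/kg as suspension in 0.5% CMC. Jugular vein blood drawn at 0.25, 0.5, 1, 2, 4, 6, 8 and 24 h; serum deproteinised with acetonitrile, dried, redissolved and quantified by HPLC. AUC, t1/2, Cmax and Tmax taken directly from concentration–time data.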

[4] = Tmax in ICR mouse at 25 mg/kg, po measured upto 24 hrs by HPLC analysis; assay type: ADME, organism-based; details: in vivo; summary of the method: as §1
[5] = Cmax in ICR mouse at 25 mg/kg, po measured upto 24 hrs by HPLC analysis; assay type: ADME, organism-based; set-up: dose 25 mg/kg, route oral; details: in vivo; summary of the method: as §1
[6] = AUC (0 to infinity) in ICR mouse at 25 mg/kg, po measured upto 24 hrs by HPLC analysis; assay type: ADME, organism-based; set-up: dose 25 mg/kg, time infinity, route oral; details: in vivo; summary of the method: as §1
[7] = MRT in ICR mouse at 25 mg/kg, po measured upto 24 hrs by HPLC analysis; assay type: ADME, organism-based; details: in vivo; summary of the method: as §1
[8] = tested on: Mycobacterium tuberculosis; assay: Antituberculosis activity against Mycobacterium tuberculosis H37Rv infected in BALB/C mouse assessed as colony forming unit in lungs at 25 mg/kg, po administered once daily via gavage for 5 days per week for 3 weeks starting from 10 days post-infection (reference value: 6.44 +/- 0.34); assay type: functional
[9] = tested on: Mycobacterium tuberculosis; assay: Antimycobacterial activity against Mycobacterium tuberculosis H37Rv assessed as reduction in bacterial cell growth at 32 ug/ml by Low-oxygen recovery assay; assay type: functional
[10] = tested on: Mycobacterium tuberculosis; assay: Antimycobacterial activity against Mycobacterium tuberculosis H37Rv assessed as reduction in bacterial cell growth by Low-oxygen recovery assay; assay type: functional
[11] = target: T1, Cytochrome P450 1A2 (Homo sapiens, UniProt P05177); assay: Inhibition of CYP1A2 (unknown origin); assay type: ADME
T1 sequence (P05177 whole entry): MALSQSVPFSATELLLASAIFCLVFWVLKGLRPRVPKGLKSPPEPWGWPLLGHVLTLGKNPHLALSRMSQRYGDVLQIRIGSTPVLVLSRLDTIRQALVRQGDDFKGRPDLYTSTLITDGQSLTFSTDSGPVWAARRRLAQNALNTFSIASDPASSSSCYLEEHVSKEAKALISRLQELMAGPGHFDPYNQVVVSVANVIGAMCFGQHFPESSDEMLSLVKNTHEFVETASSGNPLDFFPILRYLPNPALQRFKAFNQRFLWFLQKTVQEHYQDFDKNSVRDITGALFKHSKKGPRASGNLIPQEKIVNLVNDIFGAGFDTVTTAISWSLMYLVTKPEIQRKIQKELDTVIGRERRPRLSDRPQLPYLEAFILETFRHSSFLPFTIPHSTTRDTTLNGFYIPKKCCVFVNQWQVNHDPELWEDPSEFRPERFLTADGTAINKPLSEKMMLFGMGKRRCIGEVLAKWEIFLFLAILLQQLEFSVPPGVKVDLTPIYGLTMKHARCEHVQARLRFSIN

[12] = target: Cytochrome P450 2D6 (Homo sapiens, UniProt P10635); assay: Inhibition of CYP2D6 (unknown origin); assay type: ADME
Sequence of Cytochrome P450 2D6 (P10635 whole entry): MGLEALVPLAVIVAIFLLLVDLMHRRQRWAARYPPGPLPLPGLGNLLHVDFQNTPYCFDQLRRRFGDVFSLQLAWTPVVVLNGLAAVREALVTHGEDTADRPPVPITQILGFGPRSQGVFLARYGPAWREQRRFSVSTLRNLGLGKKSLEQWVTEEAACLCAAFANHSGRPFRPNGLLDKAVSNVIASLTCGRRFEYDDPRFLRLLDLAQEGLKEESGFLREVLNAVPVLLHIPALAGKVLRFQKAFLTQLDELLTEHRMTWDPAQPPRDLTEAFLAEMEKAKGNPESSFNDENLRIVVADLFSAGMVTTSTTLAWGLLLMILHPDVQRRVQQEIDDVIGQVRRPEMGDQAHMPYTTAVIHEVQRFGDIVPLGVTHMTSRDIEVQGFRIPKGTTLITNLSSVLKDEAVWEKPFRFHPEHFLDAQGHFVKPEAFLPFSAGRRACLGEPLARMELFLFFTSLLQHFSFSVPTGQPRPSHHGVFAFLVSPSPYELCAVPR

[13] = target: Cytochrome P450 3A4 (Homo sapiens, UniProt P08684); assay: Inhibition of CYP3A4 (unknown origin); assay type: ADME
Sequence of Cytochrome P450 3A4 (P08684 whole entry): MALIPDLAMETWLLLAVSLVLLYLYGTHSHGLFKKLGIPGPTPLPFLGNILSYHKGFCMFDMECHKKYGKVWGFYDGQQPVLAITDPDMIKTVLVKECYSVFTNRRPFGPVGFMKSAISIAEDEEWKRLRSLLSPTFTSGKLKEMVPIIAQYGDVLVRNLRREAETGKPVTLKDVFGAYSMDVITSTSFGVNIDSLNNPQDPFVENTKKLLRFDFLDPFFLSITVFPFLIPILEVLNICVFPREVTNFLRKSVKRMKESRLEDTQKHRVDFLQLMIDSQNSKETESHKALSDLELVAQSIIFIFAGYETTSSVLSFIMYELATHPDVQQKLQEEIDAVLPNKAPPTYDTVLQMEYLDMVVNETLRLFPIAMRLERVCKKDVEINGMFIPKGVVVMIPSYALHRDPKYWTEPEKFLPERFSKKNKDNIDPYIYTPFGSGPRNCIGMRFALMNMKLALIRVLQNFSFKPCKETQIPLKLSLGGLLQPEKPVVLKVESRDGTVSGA

[14] = target: Cytochrome P450 2C9 (Homo sapiens, UniProt P11712); assay: Inhibition of CYP2C9 (unknown origin); assay type: ADME
Sequence of Cytochrome P450 2C9 (P11712 whole entry): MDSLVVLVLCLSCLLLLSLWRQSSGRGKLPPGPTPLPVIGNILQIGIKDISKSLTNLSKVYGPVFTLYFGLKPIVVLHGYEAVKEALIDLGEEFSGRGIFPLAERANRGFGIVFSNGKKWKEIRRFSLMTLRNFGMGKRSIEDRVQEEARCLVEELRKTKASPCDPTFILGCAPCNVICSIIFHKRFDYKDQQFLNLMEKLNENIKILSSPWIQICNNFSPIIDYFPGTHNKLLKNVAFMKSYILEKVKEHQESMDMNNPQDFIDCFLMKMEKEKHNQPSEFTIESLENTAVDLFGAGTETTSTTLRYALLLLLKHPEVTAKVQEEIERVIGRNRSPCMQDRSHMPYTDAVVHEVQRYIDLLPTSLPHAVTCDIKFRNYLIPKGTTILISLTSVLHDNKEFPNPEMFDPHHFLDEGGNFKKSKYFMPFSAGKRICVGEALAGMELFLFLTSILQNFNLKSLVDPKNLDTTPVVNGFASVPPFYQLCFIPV

[15] = target: Cytochrome P450 2C19 (Homo sapiens, UniProt P33261); assay: Inhibition of CYP2C19 (unknown origin); assay type: ADME
Sequence of Cytochrome P450 2C19 (P33261 whole entry): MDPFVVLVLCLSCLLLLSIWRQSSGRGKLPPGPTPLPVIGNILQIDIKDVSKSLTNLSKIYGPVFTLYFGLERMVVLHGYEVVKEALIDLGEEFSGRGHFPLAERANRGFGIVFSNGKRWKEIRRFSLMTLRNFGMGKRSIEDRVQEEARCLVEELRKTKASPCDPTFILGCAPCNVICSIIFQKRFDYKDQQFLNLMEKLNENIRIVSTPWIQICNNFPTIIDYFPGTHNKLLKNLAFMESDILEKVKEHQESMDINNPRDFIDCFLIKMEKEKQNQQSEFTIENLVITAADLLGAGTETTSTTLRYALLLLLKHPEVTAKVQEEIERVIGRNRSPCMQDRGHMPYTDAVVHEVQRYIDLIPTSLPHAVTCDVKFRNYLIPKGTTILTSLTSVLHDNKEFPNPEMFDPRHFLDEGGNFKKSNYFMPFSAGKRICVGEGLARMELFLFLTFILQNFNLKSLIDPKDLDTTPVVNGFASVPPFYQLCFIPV

[16] = target: Voltage-gated inwardly rectifying potassium channel KCNH2 (Homo sapiens, UniProt Q12809); assay: Inhibition of human ERG transfected in HEK293 cells by whole-cell patch clamp method; assay type: cell-based
Sequence of Voltage-gated inwardly rectifying potassium channel KCNH2 (Q12809 whole entry): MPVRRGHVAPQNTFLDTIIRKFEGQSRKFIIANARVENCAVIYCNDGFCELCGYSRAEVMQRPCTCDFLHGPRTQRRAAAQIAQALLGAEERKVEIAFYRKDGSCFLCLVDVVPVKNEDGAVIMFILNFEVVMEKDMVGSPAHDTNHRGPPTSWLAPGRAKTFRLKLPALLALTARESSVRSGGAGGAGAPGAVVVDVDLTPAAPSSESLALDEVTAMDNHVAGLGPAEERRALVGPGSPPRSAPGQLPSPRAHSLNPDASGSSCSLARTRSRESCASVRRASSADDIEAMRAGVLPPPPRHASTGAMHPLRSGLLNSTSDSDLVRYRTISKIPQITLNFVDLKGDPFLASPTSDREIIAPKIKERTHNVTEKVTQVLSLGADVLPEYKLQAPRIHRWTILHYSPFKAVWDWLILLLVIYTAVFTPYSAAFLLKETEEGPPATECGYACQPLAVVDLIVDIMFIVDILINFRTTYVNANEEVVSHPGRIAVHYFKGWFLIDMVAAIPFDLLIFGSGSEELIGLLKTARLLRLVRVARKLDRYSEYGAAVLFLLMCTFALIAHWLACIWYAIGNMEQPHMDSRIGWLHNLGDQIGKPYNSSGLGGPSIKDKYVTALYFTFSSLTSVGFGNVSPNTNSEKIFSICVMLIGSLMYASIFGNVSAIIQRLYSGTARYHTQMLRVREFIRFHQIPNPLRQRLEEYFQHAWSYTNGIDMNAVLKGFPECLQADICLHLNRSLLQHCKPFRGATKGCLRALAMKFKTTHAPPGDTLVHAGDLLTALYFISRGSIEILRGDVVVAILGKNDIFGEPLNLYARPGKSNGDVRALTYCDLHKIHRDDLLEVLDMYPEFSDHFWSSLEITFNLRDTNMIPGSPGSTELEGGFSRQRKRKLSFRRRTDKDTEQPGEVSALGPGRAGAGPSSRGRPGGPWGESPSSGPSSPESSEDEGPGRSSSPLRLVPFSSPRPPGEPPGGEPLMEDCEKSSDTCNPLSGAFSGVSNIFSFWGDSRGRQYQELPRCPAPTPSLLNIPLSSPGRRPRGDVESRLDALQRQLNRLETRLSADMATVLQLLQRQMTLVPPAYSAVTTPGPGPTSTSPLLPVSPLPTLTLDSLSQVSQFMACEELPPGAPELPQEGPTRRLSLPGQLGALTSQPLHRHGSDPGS

[17] = Mutagenicity in Salmonella typhimurium TA100 in absence of S9 fraction by mini-Ames test; assay type: toxicity; details: salmonella enterica subsp. enterica serovar typhimurium
[18] = Mutagenicity in Salmonella typhimurium TA102 in absence of S9 fraction by mini-Ames test; assay type: toxicity; details: salmonella enterica subsp. enterica serovar typhimurium
[19] = Mutagenicity in Salmonella typhimurium TA100 in presence of S9 fraction by mini-Ames test; assay type: toxicity, subcellular; details: salmonella enterica subsp. enterica serovar typhimurium
[20] = Mutagenicity in Salmonella typhimurium TA102 in presence of S9 fraction by mini-Ames test; assay type: toxicity, subcellular; details: salmonella enterica subsp. enterica serovar typhimurium
[21] = Acute toxicity in Sprague-Dawley rat assessed as death at 2 g/kg, po measured continuously for first 4 hrs followed by every 1 hr for next 24 hrs and subsequent 8 hrs interval for 7 days; assay type: organism-based; details: in vivo, 2000 mg/kg
Summary of the method: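 SD rats, 180–220 g, randomised, ten per group, food withheld overnight. Single oral dose of 2 g/kg suspended in 5% CMC; controls given vehicle only. Watched continuously for 4 h, hourly for the next 24 h, then every 8 h through day 7 for deaths or changes. Read-out is survivors/total at 7 days.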

[22] = Half life in Sprague-Dawley rat at 2.5 mg/kg, iv measured upto 24 hrs by HPLC analysis; assay type: ADME, organism-based; details: in vivo
Summary of the method: (§2)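 SD rats, 180–220 g; single intravenous dose 2.5 mg/kg or oral doses of 25, 50 or 200 mg/kg, n = 6, half of each sex. Serum sampling, acetonitrile deproteinisation and HPLC quantification followed the mouse procedure. Parameters derived from concentration–time data; F% obtained from the oral and IV exposures.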

[23] = Cmax in Sprague-Dawley rat at 2.5 mg/kg, iv measured upto 24 hrs by HPLC analysis; assay type: ADME, organism-based; set-up: dose 2.5 mg/kg, route intravenous; details: in vivo; summary of the method: as §2
[24] = AUC (0 to infinity) in Sprague-Dawley rat at 2.5 mg/kg, iv by HPLC analysis; assay type: ADME, organism-based; set-up: dose 2.5 mg/kg, route intravenous, time infinity; details: in vivo; summary of the method: as §2
[25] = Half life in Sprague-Dawley rat at 25 mg/kg, po measured upto 24 hrs by HPLC analysis; assay type: ADME, organism-based; details: in vivo; summary of the method: as §2
[26] = Half life in Sprague-Dawley rat at 50 mg/kg, po measured upto 24 hrs by HPLC analysis; assay type: ADME, organism-based; details: in vivo; summary of the method: as §2
[27] = Half life in Sprague-Dawley rat at 200 mg/kg, po measured upto 24 hrs by HPLC analysis; assay type: ADME, organism-based; details: in vivo; summary of the method: as §2
[28] = Tmax in Sprague-Dawley rat at 25 mg/kg, po measured upto 24 hrs by HPLC analysis; assay type: ADME, organism-based; details: in vivo; summary of the method: as §2
[29] = Tmax in Sprague-Dawley rat at 50 mg/kg, po measured upto 24 hrs by HPLC analysis; assay type: ADME, organism-based; details: in vivo; summary of the method: as §2
[30] = Tmax in Sprague-Dawley rat at 200 mg/kg, po measured upto 24 hrs by HPLC analysis; assay type: ADME, organism-based; details: in vivo; summary of the method: as §2
[31] = Cmax in Sprague-Dawley rat at 25 mg/kg, po measured upto 24 hrs by HPLC analysis; assay type: ADME, organism-based; set-up: dose 25 mg/kg, route oral; details: in vivo; summary of the method: as §2
[32] = Cmax in Sprague-Dawley rat at 50 mg/kg, po measured upto 24 hrs by HPLC analysis; assay type: ADME, organism-based; set-up: dose 50 mg/kg, route oral; details: in vivo; summary of the method: as §2
[33] = Cmax in Sprague-Dawley rat at 200 mg/kg, po measured upto 24 hrs by HPLC analysis; assay type: ADME, organism-based; set-up: dose 200 mg/kg, route oral; details: in vivo; summary of the method: as §2
[34] = AUC (0 to infinity) in Sprague-Dawley rat at 25 mg/kg, po by HPLC analysis; assay type: ADME, organism-based; set-up: dose 25 mg/kg, route oral, time infinity; details: in vivo; summary of the method: as §2
[35] = AUC (0 to infinity) in Sprague-Dawley rat at 50 mg/kg, po by HPLC analysis; assay type: ADME, organism-based; set-up: dose 50 mg/kg, time infinity, route oral; details: in vivo; summary of the method: as §2
[36] = AUC (0 to infinity) in Sprague-Dawley rat at 200 mg/kg, po by HPLC analysis; assay type: ADME, organism-based; set-up: dose 200 mg/kg, route oral, time infinity; details: in vivo; summary of the method: as §2
[37] = Oral bioavailability in Sprague-Dawley rat at 25 mg/kg measured upto 24 hrs by HPLC analysis; assay type: ADME, organism-based; details: in vivo; summary of the method: as §2
[38] = Oral bioavailability in Sprague-Dawley rat at 50 mg/kg measured upto 24 hrs by HPLC analysis; assay type: ADME, organism-based; details: in vivo; summary of the method: as §2
[39] = Oral bioavailability in Sprague-Dawley rat at 200 mg/kg measured upto 24 hrs by HPLC analysis; assay type: ADME, organism-based; details: in vivo; summary of the method: as §2

Compound: O=c1nc(N2CCN(CC3CCCCC3)CC2)sc2c([N+](=O)[O-])cc(C(F)(F)F)cc12 [MACOZINONE]
- MIC90 [1]: < 0.016 µg/mL
- CC50 [2]: > 64 µg/mL
- half-life [3]: 2.78 h
- Tmax [4]: 0.25 h
- Cmax [5]: 912 ng/mL
- AUC(0-inf) [6]: 1660 ng·h/mL
- MRT [7]: 3.17 h
- Activity [8]: 2.65 log10CFU
- inhibition at 32 µg/mL [9]: 78%
- MIC [10]: > 32 µg/mL
- IC50 [11]: > 10 µM
- IC50 [12]: > 10 µM
- IC50 [13]: > 10 µM
- IC50 [14]: > 10 µM
- IC50 [15]: 3.77 µM
- IC50 [16]: 102 µM
- Activity [17]: Non-Toxic
- Activity [18]: Non-Toxic
- Activity [19]: Non-Toxic
- Activity [20]: Non-Toxic
- Activity [21]: Non-Toxic
- half-life [22]: 1.64 h
- Cmax [23]: 1440 ng/mL
- AUC(0-inf) [24]: 1540 ng·h/mL
- half-life [25]: 4.23 h
- half-life [26]: 4.86 h
- half-life [27]: 5.76 h
- Tmax [28]: 0.91 h
- Tmax [29]: 1.33 h
- Tmax [30]: 2.5 h
- Cmax [31]: 463 ng/mL
- Cmax [32]: 694 ng/mL
- Cmax [33]: 804 ng/mL
- AUC(0-inf) [34]: 1600 ng·h/mL
- AUC(0-inf) [35]: 3120 ng·h/mL
- AUC(0-inf) [36]: 4720 ng·h/mL
- bioavailability [37]: 10.7%
- bioavailability [38]: 10.2%
- bioavailability [39]: 3.82%
